Published values collected from several papers.
Compare with care: the assays were run in different laboratories.
Target: Serine/threonine-protein kinase Sgk2 (SGK2, Homo sapiens, UniProt Q9HBY8)
One construct used (Q9HBY8 1-367): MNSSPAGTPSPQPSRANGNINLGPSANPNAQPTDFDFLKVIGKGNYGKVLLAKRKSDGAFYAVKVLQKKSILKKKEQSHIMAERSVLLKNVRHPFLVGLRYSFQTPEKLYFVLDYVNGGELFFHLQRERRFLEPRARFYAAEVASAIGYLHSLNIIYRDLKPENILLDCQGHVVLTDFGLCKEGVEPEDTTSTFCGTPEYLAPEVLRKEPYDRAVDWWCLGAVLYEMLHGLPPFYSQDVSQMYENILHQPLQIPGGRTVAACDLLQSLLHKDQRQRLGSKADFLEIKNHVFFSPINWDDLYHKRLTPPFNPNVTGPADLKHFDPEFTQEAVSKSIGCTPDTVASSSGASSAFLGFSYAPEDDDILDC

CC(=O)c1c(NS(C)(=O)=O)c2cc(-c3ccc(Cl)cc3)c(-c3ccc(Cl)cc3Cl)nc2n(C)c1=O  remaining binding (cell-free assay, competition with immobilised ligand; 1 µM): 92%
CCN(CC)CCNC(=O)c1c(C)[nH]c(/C=C2\C(=O)Nc3ccc(F)cc32)c1C  inhibition (enzyme activity, inhibitor; 0.3 µM): 4%
COc1cc2ncnc(Nc3ccc(Oc4ccccc4)c(C)c3C)c2cc1OC  inhibition (enzyme activity, inhibitor; 1 µM): 0%
CN([C@@H]1CCc2c(CC(=O)O)c3cc(S(C)(=O)=O)ccc3n2C1)S(=O)(=O)c1ccc(F)cc1  remaining binding (cell-free assay, competition with immobilised ligand; 1 µM): 100%
CC(C)(C)c1nc(-c2cccc(NS(=O)(=O)c3c(F)cccc3F)c2F)c(-c2ccnc(N)n2)s1  remaining activity (enzyme activity, inhibitor, radiometric; 1 µM): 101%
CCN(CC)c1ccc(C2=NNC(=O)CC2C)cc1[N+](=O)[O-] (stereo not shown)  remaining activity (enzyme activity, inhibitor; 10 µM): 104%
O=C1NC(=O)c2cc(Nc3ccc(F)cc3)c(Nc3ccc(F)cc3)cc21  remaining signal (cell-free assay; 0.5 µM): 99.7%
CNc1cccc2cc(C(=O)Nc3ccc(C(=O)O)cc3)c(=O)[nH]c12  inhibition (enzyme activity, inhibitor; 10 µM): -1.2%
Cn1cnc(Br)c1C1=CN(c2ncnc3[nH]cnc23)CCS1  inhibition (enzyme activity, inhibitor, radiometric; 2 µM): 82.2%
Cc1ccc(Nc2nccc(N(C)c3ccc4c(C)n(C)nc4c3)n2)cc1S(N)(=O)=O  inhibition (enzyme activity, inhibitor; 0.3 µM): 5%
Nc1cnc(N2CCc3cc(S(=O)(=O)Nc4c(F)cc(Cl)cc4F)cc(N4CCCC4=O)c32)nc1  remaining binding (cell-free assay, competition with immobilised ligand; 1 µM): 76%
Cc1ccc(NC(=O)c2ccc(C)c(C(F)(F)F)c2)cc1C#Cc1nn(C2CCC(O)CC2)c2ncnc(N)c12 (stereo not shown)  remaining signal (cell-free assay; 10 µM): 97%
Cc1cnc(NC2CCOCC2)nc1-n1cnc(C(=O)NC(CN)c2cc(F)cc(Cl)c2)c1 (stereo not shown)  remaining activity (enzyme activity, inhibitor, radiometric; 1 µM): 25%
O=C1Nc2ccc(Cl)cc2C1=Cc1cc(Cl)c(O)c(Cl)c1  remaining signal (cell-free assay; 0.5 µM): 89.2%
Nc1c(C(=O)NCc2ccc(C(=O)NCCCC3CCCCC3)cc2)cnn1-c1ccccc1  remaining binding (cell-free assay, competition with immobilised ligand; 0.1 µM): 72%
Nc1ncnc2occ(-c3ccc(NC(=O)Nc4cc(C(F)(F)F)ccc4F)cc3)c12  remaining signal (cell-free assay, inhibitor; 20 µM): 13%
CCCOc1ccc(OC)c(F)c1C(=O)c1ccc(C(=O)N[C@@H]2CNC[C@H]2NC(=O)c2ccc3[nH]ncc3c2)cc1  remaining activity (enzyme activity, inhibitor; 50 nM): 72%
CCCS(=O)(=O)Nc1ccc(F)c(C(=O)c2c[nH]c3ncc(-c4ccc(Cl)cc4)cc23)c1F  inhibition (enzyme activity, inhibitor; 1 µM): < 10%
CO[C@H]1CC[C@H](CNc2ccc(S(=O)(=O)NC(=O)c3ccc(N4CCN(CC5=C(c6ccc(Cl)cc6)CC(C)(C)CC5)CC4)cc3Oc3cnc4[nH]ccc4c3)cc2[N+](=O)[O-])CC1  remaining binding (cell-free assay, competition with immobilised ligand; 1 µM): 91%
O=C(Nc1cnn(-c2csc(C(=O)NC3COC3)c2)c1)Nc1c(F)cccc1Cl  remaining activity (enzyme activity, inhibitor; 5 µM): 88.6%
CNC(=O)c1cc(Oc2ccc(NC(=O)Nc3ccc(Cl)c(C(F)(F)F)c3)cc2)ccn1  inhibition (enzyme activity, inhibitor; 10 µM): -2%
O=C(NS(=O)(=O)c1ccc(NCC2CCOCC2)c([N+](=O)[O-])c1)c1ccc(N2CCN(Cc3ccc(C(F)(F)F)cc3-c3ccc(Cl)cc3)CC2)cc1Oc1cnc2[nH]ccc2c1  remaining binding (cell-free assay, competition with immobilised ligand; 1 µM): 100%
